Results published in ChEMBL document CHEMBL4311940, “Design, Synthesis, and Biological Evaluation of 4-Methyl Quinazoline Derivatives as Anticancer Agents Simultaneously Targeting Phosphoinositide 3-Kinases and Histone Deacetylases” (J Med Chem, 2019).
Activity calls are given as the source filed them. No cut-off for these calls is given here.

Experiments:
[1] = molecular target: Phosphatidylinositol 4,5-bisphosphate 3-kinase catalytic subunit alpha isoform (Homo sapiens, UniProt P42336); experiment: Inhibition of recombinant human PI3Kalpha using PIP2 as substrate incubated for 1 hr by kinase-glo assay
[2] = molecular target: Protein deacetylase HDAC6 (Homo sapiens, UniProt Q9UBN7); experiment: Inhibition of HDAC6 (unknown origin) using Ac-peptide as substrate preincubated for 15 mins followed by substrate addition and measured after 1 hr
[3] = molecular target: PI3-kinase p110-delta/p85-alpha (Homo sapiens, UniProt O00329); experiment: Inhibition of recombinant human His-tagged PIK3CD/PIK3R1 expressed in baculovirus expression system using PIP2 as substrate incubated for 1 hr by ADP-glo assay
Homo sapiens [4] = species: Homo sapiens; experiment: Selectivity ratio, ratio of IC50 for recombinant human PI3Kalpha to recombinant human His-tagged PIK3CD/PIK3R1 expressed in baculovirus expression system
Homo sapiens [5] = species: Homo sapiens; experiment: Inhibition of PI3K in human HCT116 cells assessed as reduction in AKT phosphorylation at T308 residue at 0.02 to 0.5 uM after 16 hrs by Western blot analysis; format: cell-based
In short: (§1)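 Immunoblot of HCT116 lysates (RIPA). 40 μg protein per lane on 10−12% SDS-PAGE, transferred to nitrocellulose, blocked 0.5 h in 5% milk/TBST. Primary antibodies 1:1000 overnight at 4 °C, secondary 1:1000 for 1 h, bands visualized by enhanced ECL.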

[6] = molecular target: Histone deacetylase (Homo sapiens) (UniProt Q13547+O15379+Q9UBN7+Q92769+Q9UQL6+Q8WUI4+Q9BY41+Q96DB2+P56524+Q9UKV0+Q969S8); experiment: Inhibition of HDAC in human HCT116 cells assessed as increase in acetylated histone H3 levels after 16 hrs by Western blot analysis; format: cell-based
In short: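 HCT116 cells lysed in RIPA after washes in cold PBS. 40 μg protein run on 10−12% SDS-PAGE and transferred to nitrocellulose. Membrane blocked in 5% milk/TBST for 0.5 h, primary antibodies 1:1000 overnight at 4 °C, secondary 1:1000 for 1 h, ECL detection.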

Homo sapiens [7] = species: Homo sapiens; experiment: Inhibition of HDAC/PI3K in human HCT116 cells assessed as increase in cleaved caspase-3 level at 0.02 to 0.5 uM after 16 hrs by Western blot analysis; format: cell-based; in short: as §1
Homo sapiens [8] = species: Homo sapiens; experiment: Inhibition of HDAC/PI3K in human HCT116 cells assessed as increase in cleaved PARP level at 0.02 to 0.5 uM after 16 hrs by Western blot analysis; format: cell-based; in short: as §1
[9] = molecular target: Phosphatidylinositol 4,5-bisphosphate 3-kinase catalytic subunit gamma isoform (Homo sapiens, UniProt P48736); experiment: Binding affinity to wild-type human partial length PIK3CG (S144 to A1102 residues) expressed in mammalian expression system assessed as residual binding level at 1 uM by Kinomescan method relative to control
In short: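 Kinomescan binding screen at 1 μM across 97 kinases.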

Homo sapiens [10] = species: Homo sapiens; experiment: Inhibition of HDAC/PI3K in human HCT116 cells assessed as increase in cleaved PARP level at 0.5 to 5 uM after 16 hrs by Western blot analysis; format: cell-based; in short: as §1
[11] = Terminal half life in ICR mouse at 3 mg/kg, iv measured after 0.033 to 24 hrs by LC/MS/MS analysis; format: ADME, organism-based; settings: in vivo, read-out: beta t1/2 (converted)
In short: (§2)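 Male-unspecified ICR mice, 3 per group iv (3 mg/kg in 10% DMSO/saline) and 5 per group po (30 mg/kg in 0.5% cmc/0.3% Tween 80). Blood sampled 0.033 (iv) or 0.083 (po) to 24 h. Plasma extracted with acetonitrile, analysed by LC/MS/MS; noncompartmental analysis.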

[12] = Terminal half life in ICR mouse at 30 mg/kg, po measured after 0.083 to 24 hrs by LC/MS/MS analysis; format: ADME, organism-based; settings: in vivo, read-out: beta t1/2 (converted); in short: as §2
[13] = Half life in mouse liver microsomes preincubated for 5 mins followed by NADPH addition by LC/MS analysis; format: ADME, Microsome
In short: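 Mouse liver microsomes (0.5 mg/mL protein) with compound preincubated 5 min at 37 °C, started with NADPH; quenched with acetonitrile at time points; LC/MS. T1/2 = 0.693/K from ln(concentration) vs time; Clint scaled with factor 3937.5.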

HCT-116 [14] = experiment: Antitumor activity against human HCT116 cells xenografted in athymic nude BALB/c mouse assessed as tumor growth inhibition at 100 mpk, po measured 2 times every week relative to control; format: functional; settings: HCT-116, po, read-out: TGI
In short: (§3)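 Female BALB/c-nu/nu mice, 6–8 weeks, given 2 × 10^6 HCT116 cells in 0.2 mL saline s.c. right flank; randomized at 100–200 mm3. Daily oral dosing in 0.5% cmc with Tween 80; vehicle controls.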

HCT-116 [15] = experiment: Antitumor activity against human HCT116 cells xenografted in athymic nude BALB/c mouse assessed as tumor growth inhibition at 150 mpk, po measured 2 times every week relative to control; format: functional; settings: HCT-116, po, read-out: TGI; in short: as §3
HCT-116 [16] = experiment: Antitumor activity against human HCT116 cells xenografted in po dosed athymic nude BALB/c mouse assessed as tumor growth inhibition measured 2 times every week; format: functional, organism-based; in short: as §3
[17] = Toxicity in athymic nude BALB/c mouse xenografted with human HCT116 cells assessed as reduction in body weight at 100 to 150 mpk, po measured 2 times every week; format: organism-based; settings: in vivo
[18] = Drug level in tumor of human HCT116 cells xenografted in athymic nude BALB/c mouse at 150 mpk, po by LC/MS/MS analysis; format: ADME, organism-based, Neoplasm; settings: in vivo, 150 mg/kg
In short: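 HCT116 xenografted nude mice given daily oral doses; tumor tissue sampled 1 h after final dose and compound level measured (ng/g).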

HGC-27 = experiment: Antitumor activity against human HGC27 cells xenografted in athymic nude BALB/c mouse assessed as tumor growth inhibition at 200 mpk, po measured 2 times every week; format: functional; settings: HGC-27, po, read-out: TGI
In short: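 HGC-27 xenograft: 2 × 10^6 cells in 0.2 mL saline s.c. right flank of female BALB/c-nu/nu mice (6–8 weeks); randomized at 100–200 mm3. Oral dosing in 0.5% cmc with Tween 80, intraperitoneal in saline; vehicle given orally daily.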

[19] = Drug level in BALB/c mouse plasma xenografted with human HGC27 cells at 100 mg/kg, po measured 0.5 hrs post last dose; format: ADME, organism-based
In short: (§4)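 HGC-27 xenografted nude mice dosed po (0.5% cmc/Tween 80) or ip (saline); at end of treatment, 0.5 h after final dose, plasma and tumor tissue collected and compound concentration measured (ng/mL plasma, ng/g tumor).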

[20] = Drug level in tumor of human HGC27 cells xenografted in BALB/c mouse at 30 mg/kg, ip measured 0.5 hrs post last dose; format: ADME, organism-based, Neoplasm; settings: read-out: Drug uptake; in short: as §4
Mus musculus = experiment: In vivo inhibition of PI3K/HDAC in tumor of human HGC27 cells xenografted in athymic nude BALB/c mouse assessed as reduction in phosphorylated Ki67 expression by DAB staining based immunohistochemistry method; format: functional, organism-based
In short: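 HGC-27 xenograft tumors from treated and vehicle mice immunostained for Ki67, Ac-H3 and p-AKT(S473) (200×); integrated optical density analysed; mean ± SEM, n = 5−7, one-way ANOVA versus vehicle.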

[21] = Drug metabolism in rat bile assessed as hydrolyzed metabolite formation at 0.74 mg/kg, iv after 1 hr by LC/MS/MS analysis; format: ADME, organism-based; settings: in vivo

Phosphatidylinositol 4,5-bisphosphate 3-kinase catalytic subunit alpha isoform, sequence (P42336 whole entry, canonical isoform): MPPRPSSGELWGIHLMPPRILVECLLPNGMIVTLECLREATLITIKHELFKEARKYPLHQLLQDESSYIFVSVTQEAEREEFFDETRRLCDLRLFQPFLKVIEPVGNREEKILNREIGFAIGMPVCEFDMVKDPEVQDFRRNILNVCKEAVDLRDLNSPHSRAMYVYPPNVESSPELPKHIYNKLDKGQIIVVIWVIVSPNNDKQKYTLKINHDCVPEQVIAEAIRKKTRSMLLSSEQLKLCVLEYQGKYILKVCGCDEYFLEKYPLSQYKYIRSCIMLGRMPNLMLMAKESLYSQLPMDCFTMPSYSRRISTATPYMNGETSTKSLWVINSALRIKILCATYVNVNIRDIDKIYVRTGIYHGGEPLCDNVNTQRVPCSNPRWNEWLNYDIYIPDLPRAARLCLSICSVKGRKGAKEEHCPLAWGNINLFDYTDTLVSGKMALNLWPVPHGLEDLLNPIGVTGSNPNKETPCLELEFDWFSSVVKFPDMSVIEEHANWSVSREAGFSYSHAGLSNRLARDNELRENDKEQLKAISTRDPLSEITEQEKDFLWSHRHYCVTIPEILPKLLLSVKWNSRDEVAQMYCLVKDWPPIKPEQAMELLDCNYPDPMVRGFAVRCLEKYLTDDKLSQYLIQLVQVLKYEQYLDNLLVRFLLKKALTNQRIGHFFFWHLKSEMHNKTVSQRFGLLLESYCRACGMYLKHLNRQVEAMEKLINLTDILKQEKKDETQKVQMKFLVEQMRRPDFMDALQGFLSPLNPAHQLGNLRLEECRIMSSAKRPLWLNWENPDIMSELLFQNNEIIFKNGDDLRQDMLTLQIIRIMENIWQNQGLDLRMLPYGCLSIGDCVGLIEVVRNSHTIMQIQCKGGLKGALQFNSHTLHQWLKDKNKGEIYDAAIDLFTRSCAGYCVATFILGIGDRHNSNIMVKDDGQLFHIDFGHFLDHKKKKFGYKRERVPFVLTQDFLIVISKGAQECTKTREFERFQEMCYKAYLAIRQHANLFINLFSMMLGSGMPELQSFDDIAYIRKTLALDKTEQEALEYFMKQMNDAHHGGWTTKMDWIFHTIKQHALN
Phosphatidylinositol 4,5-bisphosphate 3-kinase catalytic subunit gamma isoform, sequence (P48736 whole entry, looked up, the tested form may be a part, canonical isoform): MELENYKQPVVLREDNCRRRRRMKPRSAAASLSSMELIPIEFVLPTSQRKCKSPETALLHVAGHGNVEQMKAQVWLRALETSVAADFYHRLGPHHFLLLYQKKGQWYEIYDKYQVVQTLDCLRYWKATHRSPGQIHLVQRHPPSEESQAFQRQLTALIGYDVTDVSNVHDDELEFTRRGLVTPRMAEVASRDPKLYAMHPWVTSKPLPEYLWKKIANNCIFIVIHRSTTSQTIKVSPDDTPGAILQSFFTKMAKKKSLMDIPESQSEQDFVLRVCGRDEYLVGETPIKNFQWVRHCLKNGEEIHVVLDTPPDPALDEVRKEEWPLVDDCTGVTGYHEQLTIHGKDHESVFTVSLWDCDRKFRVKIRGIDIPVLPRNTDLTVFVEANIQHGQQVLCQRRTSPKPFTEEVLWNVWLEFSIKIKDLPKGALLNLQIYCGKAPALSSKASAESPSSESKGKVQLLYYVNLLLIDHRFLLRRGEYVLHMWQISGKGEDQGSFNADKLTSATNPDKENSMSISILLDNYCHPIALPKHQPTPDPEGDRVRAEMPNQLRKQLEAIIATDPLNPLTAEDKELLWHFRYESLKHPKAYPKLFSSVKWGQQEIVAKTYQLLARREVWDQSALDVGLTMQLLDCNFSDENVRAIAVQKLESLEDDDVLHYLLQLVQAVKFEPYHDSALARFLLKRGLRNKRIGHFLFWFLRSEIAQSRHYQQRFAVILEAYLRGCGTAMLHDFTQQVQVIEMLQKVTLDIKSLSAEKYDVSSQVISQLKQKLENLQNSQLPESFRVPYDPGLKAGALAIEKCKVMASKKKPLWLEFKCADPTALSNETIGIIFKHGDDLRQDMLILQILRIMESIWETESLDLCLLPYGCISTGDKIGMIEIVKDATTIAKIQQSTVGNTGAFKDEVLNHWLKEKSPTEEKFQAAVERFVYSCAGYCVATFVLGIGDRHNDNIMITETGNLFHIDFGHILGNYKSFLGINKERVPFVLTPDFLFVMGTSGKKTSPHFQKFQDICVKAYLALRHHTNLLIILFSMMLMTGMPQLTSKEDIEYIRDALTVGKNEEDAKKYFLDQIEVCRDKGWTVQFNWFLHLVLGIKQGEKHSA
PI3-kinase p110-delta/p85-alpha, sequence (P27986 whole entry): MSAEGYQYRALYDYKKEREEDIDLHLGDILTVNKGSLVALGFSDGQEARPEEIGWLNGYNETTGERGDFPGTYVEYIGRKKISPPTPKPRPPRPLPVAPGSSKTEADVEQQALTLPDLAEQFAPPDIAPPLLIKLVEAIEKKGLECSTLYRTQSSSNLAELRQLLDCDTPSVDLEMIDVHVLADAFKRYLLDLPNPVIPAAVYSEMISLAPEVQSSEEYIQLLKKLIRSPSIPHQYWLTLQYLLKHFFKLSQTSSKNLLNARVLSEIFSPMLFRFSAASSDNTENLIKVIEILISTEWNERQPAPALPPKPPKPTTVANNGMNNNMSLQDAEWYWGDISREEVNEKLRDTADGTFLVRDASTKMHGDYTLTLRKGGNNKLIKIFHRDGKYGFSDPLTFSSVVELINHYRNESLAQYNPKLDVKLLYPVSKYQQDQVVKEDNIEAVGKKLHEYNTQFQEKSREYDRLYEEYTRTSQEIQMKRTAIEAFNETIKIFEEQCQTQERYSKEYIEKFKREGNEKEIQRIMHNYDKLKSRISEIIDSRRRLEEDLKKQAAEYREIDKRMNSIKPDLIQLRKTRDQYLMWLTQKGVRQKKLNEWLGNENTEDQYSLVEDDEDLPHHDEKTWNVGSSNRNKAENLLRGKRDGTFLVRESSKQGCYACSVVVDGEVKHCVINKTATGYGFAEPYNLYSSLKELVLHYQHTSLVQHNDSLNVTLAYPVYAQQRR
PI3-kinase p110-delta/p85-alpha, sequence (O00329 whole entry): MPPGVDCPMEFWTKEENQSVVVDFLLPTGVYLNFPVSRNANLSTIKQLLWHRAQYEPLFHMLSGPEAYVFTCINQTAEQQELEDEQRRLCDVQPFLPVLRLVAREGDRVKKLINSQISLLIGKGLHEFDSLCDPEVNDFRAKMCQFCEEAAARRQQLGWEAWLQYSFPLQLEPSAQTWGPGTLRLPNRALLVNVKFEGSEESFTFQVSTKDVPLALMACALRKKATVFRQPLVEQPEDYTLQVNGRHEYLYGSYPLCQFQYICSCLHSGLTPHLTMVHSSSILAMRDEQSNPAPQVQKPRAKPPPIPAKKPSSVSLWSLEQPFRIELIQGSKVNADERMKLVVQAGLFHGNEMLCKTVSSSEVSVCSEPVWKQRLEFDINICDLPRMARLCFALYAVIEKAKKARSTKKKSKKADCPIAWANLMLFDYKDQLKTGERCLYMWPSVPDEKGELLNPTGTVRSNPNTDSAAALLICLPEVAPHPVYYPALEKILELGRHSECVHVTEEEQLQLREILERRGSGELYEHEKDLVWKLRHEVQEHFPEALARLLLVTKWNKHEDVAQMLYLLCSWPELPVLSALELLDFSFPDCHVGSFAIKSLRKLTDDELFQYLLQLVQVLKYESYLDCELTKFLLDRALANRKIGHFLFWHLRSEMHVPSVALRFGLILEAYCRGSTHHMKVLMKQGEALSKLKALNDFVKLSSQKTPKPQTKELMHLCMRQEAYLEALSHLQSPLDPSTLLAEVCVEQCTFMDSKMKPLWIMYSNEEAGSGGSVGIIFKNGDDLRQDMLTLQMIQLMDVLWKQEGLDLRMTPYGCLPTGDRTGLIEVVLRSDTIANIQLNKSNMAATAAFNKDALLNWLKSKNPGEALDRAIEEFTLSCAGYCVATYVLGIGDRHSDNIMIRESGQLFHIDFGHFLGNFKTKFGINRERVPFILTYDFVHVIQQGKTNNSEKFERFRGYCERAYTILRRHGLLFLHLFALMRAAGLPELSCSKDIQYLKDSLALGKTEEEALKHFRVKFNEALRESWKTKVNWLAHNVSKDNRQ

Question: For `COc1ccc(-c2cc(OCCN(C)c3ncc(C(=O)NO)cn3)c3ncnc(C)c3c2)cn1`, which IC50 [1] is on record?
Answer: 226 nM

Question: And the IC50 [2]?
Answer: 17 nM

Question: What about the IC50 [3] of the same compound?
Answer: 29 nM

Question: And the Ratio IC50 (Homo sapiens [4])?
Answer: > 5

Question: And the inhibition (Homo sapiens [5])?
Answer: Active

Question: And the inhibition [6]?
Answer: Dose-dependent effect

Question: What about the inhibition (Homo sapiens [7]) of the same compound?
Answer: Active

Question: And the inhibition (Homo sapiens [8])?
Answer: Active

Question: Which results are given for `COc1ncc(-c2cc(OCCCCCCC(=O)NO)c3ncnc(C)c3c2)cc1F`?
Answer: Activity [9]: 1.4%; inhibition (Homo sapiens [10]): Active; half-life [11]: 19.8 min; half-life [12]: 124 min; half-life [13]: 24.6 min; inhibition in vivo at 100 mg/kg (HCT-116 [14]): 18.3%; inhibition in vivo at 150 mg/kg (HCT-116 [15]): 45.8%; Activity (HCT-116 [16]): Dose-dependent effect; Activity [17]: Toxic; Drug uptake [18]: 74.8 ng/g; inhibition in vivo at 200 mg/kg (HGC-27): 45.9%; concentration at 0.5 h [19]: 179 ng/mL; concentration at 0.5 h [20]: 370 ng/g; inhibition (Mus musculus): Active; Drug metabolism [21]: Metabolite_Detected
